Most compounds without a hit are left out; they make up all but 2.3% or so of the library.
Arbovirus anti = antivirals against arbovirus infection | AID 1251 | arbovirus infection cell-based antiviral screen | inhibition, % at 10 µM | 200,000 compounds, 0.37% hits; in the data active = inhibition above about 30%
ABCG2 block = human ABCG2 inhibition, ABCB1 as counter-screen. inhibition, % at 6.6 µM. 190,000 compounds, 0.1% hits. IgMXP3 cells, JC-1 efflux, flow cytometry. Q9UNQ0;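 active = inhibition above 80%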;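 also: 0% = DMSO and 100% = nicardipine control wells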
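Test system: ABCG2 IgMXP3 and barcoded ABCB1 CCRF-Adr cell mix; Schedule: cells with compound and JC-1, 10 min at 25 °C, rotating, no wash; Technique: flow cytometry of retained JC-1 fluorescence; Measure: % inhibition of efflux relative to nicardipine and DMSO; Controls: nicardipine high and DMSO low controls.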
RAM inhibit = yeast RAM network inhibition. inhibition, % at 50 µM. 190,000 compounds, 1.8% hits. S. cerevisiae dse1pr::URA3 reporter, 5-FOA growth OD615, 2 d; analog-sensitive cbk1-as2 kinase mutant strain;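 active = inhibition above a set limit, 3 SD over mean compound inhibition, cut at about 8.4% in these data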;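 also: 0% = DMSO-only wells with no growth and 100% = 10 µM 1-NA-PP1 full growth; inhibition rescues growth on 5-FOA so higher OD means more RAM inhibition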
ABCB1 block = inhibitors of human ABCB1 transporter, ABCG2 counter-screen | CCRF-Adr cells, JC-1 efflux, flow cytometry | inhibition, % at 6.6 µM | 190,000 compounds, 0.067% hits; in the data active = inhibition above about 40%;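 also: 0% = vehicle and 100% = reference inhibitor; higher value means more JC-1 retained so stronger ABCB1 efflux block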
RAM 5-FOA = RAM network inhibitors in efflux-deficient yeast. AID 1305. 1,200 tested, under 10 active. S. cerevisiae efflux-deficient reporter strain, 5-FOA growth OD615, 2 days. shares compounds with RAM inhibit. max inhibition, %; call rule not given here;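 also: plate controls were vehicle for no effect and reference inhibitor for full effect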
* marks the source's active call; other numbers are inactive results; / = no result shown.

SMILES	Arbovirus anti	ABCG2 block	RAM inhibit	ABCB1 block	RAM 5-FOA
O=C(/C=C/c1ccccc1)N1CCN(c2cccc(Cl)n2)CC1	2	5	12*	1	4
C/C(N)=C(/C#N)C(=O)CSc1nc2ccccc2c(=O)n1-c1ccc(C)c(Cl)c1	-17	5	12*	2	3
Cc1ccc(NC(=O)c2ccc(F)cc2)cc1S(=O)(=O)N1CCCCCC1	2	4	12*	0	2
CCN1C(=O)C(CC(=O)Nc2ccc(OC)cc2)N(CCc2ccc(F)cc2)C1=S (stereo not drawn)	-24	14	16*	2	2
Cc1c(C(=O)N2CCN(c3ccccn3)CC2)oc2ccccc12	0	3	1	1	/
Cc1ccc(S(=O)(=O)N(CCCO)CC(O)CON=C2c3ccccc3-c3ccccc32)cc1 (stereo not drawn)	-46	0	13*	1	3
COc1ccccc1OCCCCOc1ccccc1C(C)=O	14	16	0	1	/
COc1ccccc1NC(=O)c1ccc(NC(=O)COC(=O)CCC2CCCC2)cc1	0	5	14*	1	3
C=C(C)C1CC=C(C)/C(=N\NC(=S)Nc2ccc(C)cc2)C1 (stereo not drawn)	-9	7	17*	1	2
CCCC[C@@H]1C[C@H]1[C@@H](NC(=O)c1ccccc1)c1ccccc1C(F)(F)F	8	2	22*	0	3
Cc1cc(C)c(S(=O)(=O)Nc2ccc3c(c2)CCC3)c(C)c1	-36	37	13*	1	3
C=CCN1C(=O)C(Cc2ccccc2)S/C1=N/N=C/c1cccs1 (stereo not drawn)	2	6	8	2	/
CC(SC1CCCC1)C(=O)Nc1ccnn1C(C)C (stereo not drawn)	1	1	3	0	/
CCCCCCCCOC(=O)/C=C/c1c(C)[nH]c(=O)[nH]c1=O	7	2	3	0	/
CC(C)N(Cc1nc(-c2ccc(Cl)cc2)no1)C(=O)/C=C/c1ccccc1	-10	4	12*	0	2
COC(=O)c1ccsc1NC(=O)CN1CCN(c2ccc(F)cc2)CC1	10	22	1	3	/
COC(=O)[C@@H]1CC[C@H](C)[C@@H](c2ccc(C)cc2)N1C(=O)c1ccc(/C=N/OC[C@@H](O)COCc2ccco2)cc1	-24	4	15*	7	2
CN(C)c1ccnc2sc3c(NCC(O)CO)ncnc3c12 (stereo not drawn)	2	2	0	0	/
COc1cccc(CNS(=O)(=O)c2ccc(S(=O)(=O)N3CCCC3)cc2)c1	7	6	3	1	/
COc1ccc(/C=C2\SC(=N)N(c3ccc(F)cc3)C2=O)cc1OC	-10	4	1	0	/
CCCSC1=N/C(=C/c2ccsc2)C(=O)N1c1ccccc1	6	8	12*	1	1
CCOC(=O)C1=C(c2ccccc2)N=c2s/c(=C\c3ccco3)c(=O)n2C1c1cccs1 (stereo not drawn)	-5	-2	5	-1	/
Cc1ccc(-n2c(SCC(=O)N3CCCc4ccccc43)nnc2-c2cccnc2)c(C)c1	-2	5	12*	3	1
CN(C)c1nc(SCCOC(=O)COc2ccc(Cl)cc2Cl)nc(N(C)C)n1	2	2	12*	1	3
O=C(Nc1ccccc1)C1=C[C@@H](C2CCCCC2)C[C@@H](OCc2ccc(CO)cc2)O1	-16	15	12*	3	5
SMILES	Arbovirus anti	ABCG2 block	RAM inhibit	ABCB1 block	RAM 5-FOA
c1ccc(CN2CCN(c3nc(NCc4ccco4)c4ccccc4n3)CC2)cc1	-38	1	3	1	/
O=C(c1ccc(CN2CCc3ccccc3C2)cc1)N1CCN(c2ccccc2)CC1	-25	-2	-1	0	/
O=C(COC(=O)c1ccc(CSc2ccc(Cl)cc2)cc1)Nc1ccccc1	10	2	11*	0	2
COCCCn1nnnc1SCC(=O)N1c2ccccc2CC1C (stereo not drawn)	-5	2	1	1	/
CCC(CC)COC(=O)C(C#N)c1nc2ccccc2nc1N1CCOCC1 (stereo not drawn)	-7	44	16*	8	4
CCOC(=O)c1cnc(SC)nc1Oc1cccc(NC(=O)c2ccc(C)cc2)c1	2	60	18*	2	5
CCc1nnc(NC(=O)CSc2nnc3c4ccccc4n(C)c3n2)s1	3	17	2	2	/
COC(=O)CNC(=O)C12CC3(C)CC(C)(CC(C)(C3)C1)C2	1	2	2	0	/
